Values after ≈ are worked out from the molar mass of the structure shown. Read-outs that look alike come from different tables or passages of the source. Marks after values point to notes of the source that are not given here.
What was measured:
[1] = tested on: wild-type C. neoformans H99; assay: Growth inhibition; type: cell-based, Cryptococcus neoformans; conditions: for effect of added Ag(I) on MIC: 10 μM supplemental Ag(I); for effect of added Cu(II) on MIC: 10 μM supplemental Cu(II); for effect of added Fe(III) on MIC: 10 μM supplemental Fe(III); for effect of added Zn(II) on MIC: 10 μM supplemental Zn(II); for Minimum inhibitory concentration (MIC) / MIC: 30 °C; for MIC: Cryptococcus neoformans, read-out: Minimum inhibitory concentration (MIC), supplemental [Cu] 1 mM (CuSO4); for growth compared to no treatment at 48 h: 100 μM compound, no supplemental Cu; for effect of supplemental Cu on the growth inhibition by the compound: 1 mM Cu, high compound concentration (100 μM; CQ 50 μM)
WT C. neoformans [2] = assay: Fungicidal assay; type: cell-based, Cryptococcus neoformans; conditions: 24 h in liquid culture, PyS 3 μM
[3] = tested on: ctr1Δctr4Δ mutant strain of C. neoformans; assay: Growth recovery of Cu-import deficient mutant in YPEG medium; type: cell-based, Cryptococcus neoformans; conditions: YPEG medium without supplemental Cu, micromolar compound, 48 h
Conditional Cu [4] = type: binding
Conditional Cu [5] = type: binding; conditions: for competition for Cu(I) with BCA or ferrozine: pH 7.4, anaerobic
[6] = Calcein competition assay for Cu; type: binding; conditions: 100 μM compound; HEPES pH 7.4 and SC medium pH 4.5
[7] = tested on: C. neoformans wild type, H99 cells; type: cell-based, Cryptococcus neoformans; conditions: SC medium; for cellular metal content compared to the other conditions: 10 μM ligand
Stoichiometry with Cu [8] = type: binding; conditions: 5% DMSO in universal buffer, pH 7.4, anaerobic
Method in brief: (§1)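 Ligand–Cu mixtures were made in 5% DMSO in Britton–Robinson universal buffer, pH 7.4. Total metal plus ligand concentration was held constant while the Cu mole fraction was varied from 0.1 to 1.0, and samples were read by UV-vis. Ligand stocks were 100 mM in DMSO. For Cu(I), the buffer (0.04 M […], H3PO4, CH3CO2H) was deoxygenated, samples were prepared and measured anaerobically in a glove box, and stock concentration was set by BCA titration at 562 nm.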

Stoichiometry with Cu [9] = type: binding; conditions: 5% DMSO in universal buffer, pH 7.4
Method in brief: as §1

[10] = cited from earlier work
[11] = pH 7.4; ref Smith, R. M.; Martell, A. E.; Motekaitis, R. J, 2007; cited from earlier work
WT C. neoformans [12] = conditions: with 10 μM Cu; cited from earlier work
[13] = tested on: ctr1Δctr4Δ mutant strain of C. neoformans; conditions: YPEG medium; cited from earlier work
[14] = no supplemental Cu ([Cu] 0 mM), SC medium, 48 h
[15] = supplemental [Cu] 0.01 mM (CuSO4), SC medium, 48 h
[16] = supplemental [Cu] 1 mM (CuSO4), SC medium, 48 h
[17] = with 10 μM CuSO4, ThM above 6 μM
[18] = conditional, universal buffer pH 7.4, competition with PAR
[19] = negative log of free [Cu] at pH 7.4, total ligand 10 μM, total Cu 1 μM
[20] = conditional, universal buffer pH 7.4, competition with BCA
[21] = 10 μM ligand co-incubated with 10 μM CuSO4, 1 h

With `Cc1occc(=S)c1O` [ThM, thiomaltol] the “effect of added Ag(I) on MIC” value ([1]; 48 h) was “no effect”, the “effect of added Cu(II) on MIC” value ([1]; 48 h) was “significant decrease” and the “effect of added Fe(III) on MIC” value ([1]; 48 h) was “did not significantly affect”. The “effect of added Zn(II) on MIC” value ([1]; 48 h) was “did not significantly affect”, the “Minimum inhibitory concentration (MIC)” value [1, 14] was greater than 100 µM and the “MIC in the presence of added Cu” value ([1]; range over low (10 μM) and high (1 mM) supplemental Cu, SC medium, 48 h) was 6 to 25 µM. For the same compound, the “Minimum inhibitory concentration (MIC)” value [1, 15] was 6 µM (≈ 0.853 µg/mL), the “Minimum inhibitory concentration (MIC)” value [1, 16] was 25 µM (≈ 3.55 µg/mL) and the “fungicidal or fungistatic activity (CFU)” value (WT C. neoformans [2]; [17]) was “fungicidal”. The “fungicidal or fungistatic activity (CFU)” value (WT C. neoformans [2]; without Cu, ThM 100 μM) was “fungistatic”, the “restoration of growth of ctr1Δctr4Δ mutant” value [3] was “restored to near wild type levels” and the “Cu(II) log KML2” value (Conditional Cu [4]; [18]) was ≥20 ^b. For the same compound, the “pCu(II)” value (Conditional Cu [4]; [19]) was no less than 15, the “Cu(I) log KML2” value (Conditional Cu [5]; [20]) was 16.4 ± 0.1 and the “pCu(I)” value (Conditional Cu [5]; [19]) was 12.2. The “competition with calcein for Cu(II)” value [6] was “able to compete effectively for Cu(II) at both pH values”, the “cell-associated Cu, Fe and Zn content” value ([7]; 10 μM ligand alone, 1 h) was “Metal accumulation did not occur” and the “cell-associated Cu, Fe and Zn content” value [7, 21] was “hyper accumulation of Cu, Zn, and Fe”. The “stoichiometry with Cu(I)” value (Stoichiometry with Cu [8]) was “Bis complexes”.

With `O=C(N/N=C/c1ccccc1O)c1ccncc1` [SIH, salicylaldehyde isonicotinoyl hydrazine] the “Minimum inhibitory concentration (MIC)” value [1, 14] was “higher than 100 μM” and the “growth with compound in combination with Cu” value ([1]; with 1 mM Cu, SC medium, 48 h) was “inhibited growth slightly”.

In the case of `Cc1occc(=O)c1O` [Mal, maltol], the “restoration of growth of ctr1Δctr4Δ mutant” value [3] is reported as “unable to restore growth”, the “Cu(II) log KML2” value (Conditional Cu [4]; [18]) is reported as 12.2 ± 0.3 and the “pCu(II)” value (Conditional Cu [4]; [19]) is reported as 8.0. The “competition for Cu(I) with BCA or ferrozine” value (Conditional Cu [5]) was “did not compete” and the “cell-associated Cu, Fe and Zn content” value [7, 21] was “did not dramatically alter cellular metal content”.

With `[O-][n+]1ccccc1S` [PyS, pyrithione] the “effect of added Ag(I) on MIC” value ([1]; 48 h) was “significantly lowered”, the “effect of added Cu(II) on MIC” value ([1]; 48 h) was “significant decrease” and the “effect of added Fe(III) on MIC” value ([1]; 48 h) was “did not significantly affect”. The “effect of added Zn(II) on MIC” value ([1]; 48 h) was “did not significantly affect”, the MIC ([1]; 48 h, SC medium, 48 h) was 6 µM (≈ 0.763 µg/mL) and the “fungicidal or fungistatic activity (CFU)” value (WT C. neoformans [2]; [17]) was “fungicidal”. For the same compound, the “fungicidal or fungistatic activity (CFU)” value (WT C. neoformans [2]; without Cu, ThM 100 μM) was “fungicidal”, the “restoration of growth of ctr1Δctr4Δ mutant” value [3] was “restored to near wild type levels” and the “Cu(II) log KML2” value (Conditional Cu [4]; pH 7.4) was ≥20 ^b. For the same compound, the “pCu(II)” value (Conditional Cu [4]; pH 7.4) was no less than 15, the “Cu(I) log KML2” value (Conditional Cu [5]; pH 7.4) was 17.1 ± 0.2 and the “pCu(I)” value (Conditional Cu [5]; pH 7.4) was 12.9. The “competition with calcein for Cu(II)” value [6] was “able to compete effectively for Cu(II) at both pH values”, the “cell-associated Cu, Fe and Zn content” value ([7]; 10 μM ligand alone, 1 h) was “Metal accumulation did not occur” and the “cell-associated Cu, Fe and Zn content” value [7, 21] was “hyper accumulation of Cu, Zn, and Fe”. For the same compound, the “stoichiometry with Cu(II)” value (Stoichiometry with Cu [9]) was 2L:1Cu(II) and the “stoichiometry with Cu(I)” value (Stoichiometry with Cu [8]) was “Bis complexes”.

For `Cc1c(O)c(=O)ccn1C` [Dfp, deferiprone], the “Minimum inhibitory concentration (MIC)” value [1, 16] was greater than 100 µM, the “restoration of growth of ctr1Δctr4Δ mutant” value [3] was “unable to restore growth” and the “Cu(II) log KML2” value (Conditional Cu [4]; [18]) was 15.3 ± 0.3. For the same compound, the “pCu(II)” value (Conditional Cu [4]; [19]) was 11.1, the “competition for Cu(I) with BCA or ferrozine” value (Conditional Cu [5]) was “did not compete” and the “cell-associated Cu, Fe and Zn content” value [7, 21] was “did not dramatically alter cellular metal content”. The “cellular metal content compared to the other conditions” value ([7]; 1 h) was “decreased cellular metal content”.

In the case of `O=C(O)c1cc(-c2cc(C(=O)O)c3ccccc3n2)nc2ccccc12.O=C(O)c1cc(-c2cc(C(=O)O)c3ccccc3n2)nc2ccccc12.[Cu+]` [[Cu^I(BCA)2]^3−], the “Log K” value ([10]; constant in fitting model, universal buffer pH 7.4 with 5% DMSO) is given as 17.7[45].

With `Cc1cc(-c2ccc(S(=O)(=O)O)cc2)c2ccc3c(-c4ccc(S(=O)(=O)O)cc4)cc(C)nc3c2n1` [BCS, bathocuproine disulfonic acid] the “Minimum inhibitory concentration (MIC)” value [1, 14] was “higher than 100 μM”.

With `Cc1c(O)c(=S)ccn1C` [ThDfp] the “growth compared to no treatment at 48 h” value ([1]; SC medium) was “decrease in growth”, the “effect of supplemental Cu on the growth inhibition by the compound” value [1] was “reversed” and the “Minimum inhibitory concentration (MIC)” value [1, 14] was greater than 100 µM. For the same compound, the “Minimum inhibitory concentration (MIC)” value [1, 15] was greater than 100 µM, the “Minimum inhibitory concentration (MIC)” value [1, 16] was greater than 100 µM and the “restoration of growth of ctr1Δctr4Δ mutant” value [3] was “unable to restore growth”. The “Cu(II) log KML2” value (Conditional Cu [4]; [18]) was ≥20 ^b, the “pCu(II)” value (Conditional Cu [4]; [19]) was no less than 15 and the “Cu(I) log KML2” value (Conditional Cu [5]; [20]) was 16.4 ± 0.2. The “pCu(I)” value (Conditional Cu [5]; [19]) was 12.2, the “competition with calcein for Cu(II)” value [6] was “able to compete effectively for Cu(II) at both pH values” and the “cell-associated Cu, Fe and Zn content” value [7, 21] was “did not dramatically alter cellular metal content”. The “cellular metal content compared to the other conditions” value ([7]; 1 h) was “decreased cellular metal content”, the “stoichiometry with Cu(II)” value (Stoichiometry with Cu [9]) was 2L:1Cu(II) and the “stoichiometry with Cu(I)” value (Stoichiometry with Cu [8]) was “Bis complexes”.

With `[SH-].[SH-].[S]=[Mo]=[S]` [TTM, tetrathiomolybdate] the “growth compared to no treatment at 48 h” value ([1]; SC medium) was “decrease in growth”, the “effect of supplemental Cu on the growth inhibition by the compound” value [1] was “reversed” and the “Minimum inhibitory concentration (MIC)” value [1, 14] was “higher than 100 μM”.

With `O=C(O)CN(CCN(CC(=O)O)CC(=O)O)CC(=O)O` [EDTA, ethylenediamine tetraacetic acid] the “growth compared to no treatment at 48 h” value ([1]; SC medium) was “decrease in growth” and the “effect of supplemental Cu on the growth inhibition by the compound” value [1] was “reversed”.

For `O=S(=O)([O-])c1ccc(-c2nnc(-c3ccccn3)nc2-c2ccc(S(=O)(=O)[O-])cc2)cc1.[Na+].[Na+]` [ferrozine], the “log KFz2Cu” value ([10]; Cu(I) complex) is listed as 15.1.

In the case of `O=C(O)c1ccc(-n2nc(-c3ccccc3O)nc2-c2ccccc2O)cc1` [deferasirox], the “growth compared to no treatment at 48 h” value ([1]; SC medium) is reported as “decrease in growth” and the “effect of supplemental Cu on the growth inhibition by the compound” value [1] is reported as “reversed”.

With `Oc1cccc2cccnc12` [Compound 8HQ, 8-hydroxyquinoline] the “effect of added Ag(I) on MIC” value ([1]; 48 h) was “no effect”, the “effect of added Cu(II) on MIC” value ([1]; 48 h) was “significant decrease” and the “effect of added Fe(III) on MIC” value ([1]; 48 h) was “did not significantly affect”. For the same compound, the “effect of added Zn(II) on MIC” value ([1]; 48 h) was “did not significantly affect”, the MIC ([1]; 48 h, SC medium, 48 h) was 6 µM (≈ 0.871 µg/mL) and the “Minimum inhibitory concentration (MIC)” value [1, 14] was greater than 100 µM. The “pCu(II)” value (Conditional Cu [4]; pH 7.4) was 18.7, the “competition with calcein for Cu(II)” value [6] was “largest pH dependence” and the “Cu(II) log KML2” value [11] was 22.9 ± 0.1 ^a. For the same compound, the “fungicidal activity (viable fungi)” value (WT C. neoformans [12]) was “absence of detectable viable fungi” and the “restoration of growth of ctr1Δctr4Δ mutant” value [13] was “recover growth”.

In the case of `Oc1c(I)cc(Cl)c2cccnc12` [CQ, clioquinol], the “effect of supplemental Cu on the growth inhibition by the compound” value [1] is reported as “completely abrogated”, the MIC ([1]; 48 h, SC medium, 48 h) is reported as greater than 50 µM and the “restoration of growth of ctr1Δctr4Δ mutant” value [3] is reported as “unable to restore growth”.

With `CCN(CC)C(=S)SSC(=S)N(CC)CC` [DSF, disulfiram] the MIC ([1]; 48 h, SC medium, 48 h) was 6 µM (≈ 1.78 µg/mL) and the “restoration of growth of ctr1Δctr4Δ mutant” value [3] was “restored to near wild type levels”.

Source: paper PMC5269458 (Metallomics : integrated biometal science, 2017)
